Results on 31 molecules are retold here after ChEMBL document CHEMBL3091323, “Investigation of quinazolines as inhibitors of breast cancer resistance protein (ABCG2)” (Bioorg Med Chem, 2013).

Data set [1] has as its target T1, ATP-dependent translocase ABCB1 (Homo sapiens, UniProt P08183). Description: Inhibition of MDR1 in human doxorubicin-resistant A2780adr cells assessed as Calcein AM accumulation treated 30 mins before Calcein AM addition measured up to 90 mins by fluorescence assay. The class given is cell-based, A2780 ADR.
The target in another data set is MDR1 (Homo sapiens, UniProt P08183). The data set can be described thus: (§1) Inhibition of MDR1 in human doxorubicin-resistant A2780adr cells assessed as Calcein AM accumulation at 10 uM treated 30 mins before Calcein AM addition measured up to 90 mins by fluorescence assay relative to control. The following applies: doxorubicin-resistant A2780adr cells, probe Calcein AM. The class given is cell-based, A2780 ADR.

The target in data set [2] is T2, Broad substrate specificity ATP-binding cassette transporter ABCG2 (Homo sapiens, UniProt Q9UNQ0).
T2 sequence (Q9UNQ0 whole entry): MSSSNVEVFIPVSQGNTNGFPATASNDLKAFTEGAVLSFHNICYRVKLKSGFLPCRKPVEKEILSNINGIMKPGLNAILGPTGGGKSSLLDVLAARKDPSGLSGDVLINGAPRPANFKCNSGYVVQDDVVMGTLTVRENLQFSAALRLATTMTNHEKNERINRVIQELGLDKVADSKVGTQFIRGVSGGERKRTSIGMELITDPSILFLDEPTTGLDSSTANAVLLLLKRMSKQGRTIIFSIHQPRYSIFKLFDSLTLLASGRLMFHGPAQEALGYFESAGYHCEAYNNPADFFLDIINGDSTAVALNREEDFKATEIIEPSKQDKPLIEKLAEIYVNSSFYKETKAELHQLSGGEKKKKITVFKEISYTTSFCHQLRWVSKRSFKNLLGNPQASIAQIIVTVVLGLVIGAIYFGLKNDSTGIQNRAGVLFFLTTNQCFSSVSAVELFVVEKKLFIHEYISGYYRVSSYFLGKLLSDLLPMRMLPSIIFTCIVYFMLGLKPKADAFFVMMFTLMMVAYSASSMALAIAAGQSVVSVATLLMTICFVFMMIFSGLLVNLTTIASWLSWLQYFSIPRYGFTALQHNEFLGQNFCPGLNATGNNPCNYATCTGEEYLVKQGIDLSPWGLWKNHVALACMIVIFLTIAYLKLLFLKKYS
Description: Inhibition of human BCRP expressed in MDCK2 cells assessed as Hoechst 33342 accumulation treated 30 mins before Hoechst 33342 addition measured up to 120 mins by fluorescence assay. The class given is cell-based, MDCK-II.

For data set [3], the target named is T2, Broad substrate specificity ATP-binding cassette transporter ABCG2. Description: Inhibition of human BCRP expressed in MDCK2 cells assessed as pheophorbide A accumulation treated 30 mins before pheophorbide A addition measured up to 120 mins by flow cytometry. The format is cell-based, MDCK-II.
A further data set deals with MRP1 (Homo sapiens, UniProt P33527). Description: (§2) Inhibition of MRP1 in human 2008 cells assessed as Calcein AM accumulation at 10 uM treated 30 mins before Calcein AM addition measured up to 90 mins by fluorescence assay relative to control. The class given is cell-based. Conditions: human, 2008 cells, probe Calcein AM.
Another data set relates to BCRP. Description: Therapeutic index, ratio of GI50 for MDCK cells to IC50 for human BCRP expressed in MDCK2 cells. Conditions: dog.
Data set [4] in a line: Reduction of plasma membrane expression of BCRP expressing reporter gene GFP in BCRP-MDCK2 cells at 0.5 to 1.8 uM after 72 hrs by fluorescence assay relative to control. The format is functional, cell-based. Set-up: scale not given: the % may be the effect or the level left. The following applies: Canis lupus familiaris, MDCK-II. In outline: (§3)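 MDCK II cells transfected with human wild-type BCRP cDNA C-terminally fused to GFP. Seeded at 100,000 cells/well and treated 4 h later at final 0.5, 1.0 and 1.8 µM for 72 h at 37 °C. Surface BCRP measured by 5D3 antibody binding (FL2, 585 nm) and total BCRP by GFP (FL1, 520 nm) on a flow cytometer, gated on scatter. Geometric means normalized to untreated cells as 100%.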
For orientation: Reporter assays use an easily measured gene product as a stand-in for the process of interest.

Another data set deals with MDCK-II. The data set can be described thus: Increase of plasma membrane expression of BCRP expressing reporter gene GFP in BCRP-MDCK2 cells at 0.5 to 1.8 uM after 72 hrs by fluorescence assay. The format is functional, cell-based. Conditions: Canis lupus familiaris, in the assay text read “total expression” for “plasma membrane expression”. The method, boiled down: as §3

A short description of data set [5]: Cytotoxicity against MDCK cells after 72 hrs by MTT assay. The format is cell-based, Canis lupus familiaris. Conditions: dog. In outline: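 MTT assay in MDCK BCRP and parental MDCK cells: 2500 cells/well, 6 h attachment at 37 °C, 5% CO₂, compounds up to 100 µM for 72 h. MTT (5 mg/ml solution) added for 1 h, then lysis in DMSO. Absorbance read at 544 nm with 710 nm background correction. Controls were 10% DMSO medium and PBS only. GI₅₀ derived.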
Background: Tetrazolium dyes change colour on reduction, which living cells bring about.

The target in data set [6] is T1, ATP-dependent translocase ABCB1. The data set is described as §1. The format is cell-based, A2780 ADR. Conditions: a2780 adr, 10 µM.
Data set [7] has as its target Multidrug resistance-associated protein 1 (Homo sapiens, UniProt P33527). The description is as §2. The format is cell-based. The following applies: human, 2008, 10 µM.
Data set [8] deals with T2, Broad substrate specificity ATP-binding cassette transporter ABCG2. Description: Reversal of human BCRP-mediated multidrug resistant in MDCK2 cells assessed as increase of Hoechst 33342-induced cytotoxicity at 1 to 5 uM after 72 hrs by MTT assay. The format is cell-based. Conditions: mdck-ii. The method, boiled down: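 MDR reversal by MTT assay in MDCK BCRP cells with compounds at final 1 µM and 5 µM. Dose–response curves to Hoechst 33342 were compared with and without inhibitor and against sensitive MDCK cells. Conditions as for the MTT cytotoxicity assay: 2500 cells/well, 72 h, absorbance at 544/710 nm.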

pIC50: −log10 of the molar value. The source made the active and inactive calls. The calls are words filed in the database; no cut-off is given here.

Sequence of MRP1 (P33527 whole entry): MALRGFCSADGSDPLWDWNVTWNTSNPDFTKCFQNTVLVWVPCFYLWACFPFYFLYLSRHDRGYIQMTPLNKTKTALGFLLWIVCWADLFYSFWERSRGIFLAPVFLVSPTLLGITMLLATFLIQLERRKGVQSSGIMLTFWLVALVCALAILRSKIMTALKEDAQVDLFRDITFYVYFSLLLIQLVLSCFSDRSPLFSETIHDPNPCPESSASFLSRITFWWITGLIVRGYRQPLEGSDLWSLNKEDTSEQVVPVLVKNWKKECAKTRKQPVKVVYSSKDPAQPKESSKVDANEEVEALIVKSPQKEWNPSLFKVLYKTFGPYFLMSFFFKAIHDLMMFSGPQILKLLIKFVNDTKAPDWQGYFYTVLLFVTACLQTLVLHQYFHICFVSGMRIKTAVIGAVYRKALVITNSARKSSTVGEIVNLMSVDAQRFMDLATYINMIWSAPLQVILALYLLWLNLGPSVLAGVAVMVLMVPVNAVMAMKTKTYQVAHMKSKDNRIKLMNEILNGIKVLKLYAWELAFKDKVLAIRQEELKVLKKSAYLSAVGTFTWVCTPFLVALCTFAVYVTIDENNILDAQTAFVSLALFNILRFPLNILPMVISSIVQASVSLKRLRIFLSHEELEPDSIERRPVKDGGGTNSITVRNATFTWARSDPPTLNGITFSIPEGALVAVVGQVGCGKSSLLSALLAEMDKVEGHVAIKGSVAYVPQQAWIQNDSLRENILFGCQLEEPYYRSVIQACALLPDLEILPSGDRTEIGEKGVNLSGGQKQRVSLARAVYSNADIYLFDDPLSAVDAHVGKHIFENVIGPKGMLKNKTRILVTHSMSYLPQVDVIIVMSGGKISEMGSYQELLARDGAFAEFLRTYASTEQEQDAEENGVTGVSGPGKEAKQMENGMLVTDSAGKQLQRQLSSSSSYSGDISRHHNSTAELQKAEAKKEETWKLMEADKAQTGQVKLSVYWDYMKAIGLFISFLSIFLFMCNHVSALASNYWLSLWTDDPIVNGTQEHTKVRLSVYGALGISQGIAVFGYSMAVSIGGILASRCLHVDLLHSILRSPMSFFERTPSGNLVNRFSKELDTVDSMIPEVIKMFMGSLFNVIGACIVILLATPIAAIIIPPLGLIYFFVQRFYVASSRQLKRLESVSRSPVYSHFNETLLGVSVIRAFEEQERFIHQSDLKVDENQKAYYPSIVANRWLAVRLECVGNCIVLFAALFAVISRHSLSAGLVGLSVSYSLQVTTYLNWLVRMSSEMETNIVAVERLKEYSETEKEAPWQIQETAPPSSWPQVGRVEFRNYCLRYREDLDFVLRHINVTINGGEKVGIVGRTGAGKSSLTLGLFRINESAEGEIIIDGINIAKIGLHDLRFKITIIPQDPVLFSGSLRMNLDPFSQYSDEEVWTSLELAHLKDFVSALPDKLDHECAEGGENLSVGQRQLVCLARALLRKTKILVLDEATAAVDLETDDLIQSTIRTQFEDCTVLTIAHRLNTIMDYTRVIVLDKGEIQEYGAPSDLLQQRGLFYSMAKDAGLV
Sequence of MDR1 (P08183 whole entry): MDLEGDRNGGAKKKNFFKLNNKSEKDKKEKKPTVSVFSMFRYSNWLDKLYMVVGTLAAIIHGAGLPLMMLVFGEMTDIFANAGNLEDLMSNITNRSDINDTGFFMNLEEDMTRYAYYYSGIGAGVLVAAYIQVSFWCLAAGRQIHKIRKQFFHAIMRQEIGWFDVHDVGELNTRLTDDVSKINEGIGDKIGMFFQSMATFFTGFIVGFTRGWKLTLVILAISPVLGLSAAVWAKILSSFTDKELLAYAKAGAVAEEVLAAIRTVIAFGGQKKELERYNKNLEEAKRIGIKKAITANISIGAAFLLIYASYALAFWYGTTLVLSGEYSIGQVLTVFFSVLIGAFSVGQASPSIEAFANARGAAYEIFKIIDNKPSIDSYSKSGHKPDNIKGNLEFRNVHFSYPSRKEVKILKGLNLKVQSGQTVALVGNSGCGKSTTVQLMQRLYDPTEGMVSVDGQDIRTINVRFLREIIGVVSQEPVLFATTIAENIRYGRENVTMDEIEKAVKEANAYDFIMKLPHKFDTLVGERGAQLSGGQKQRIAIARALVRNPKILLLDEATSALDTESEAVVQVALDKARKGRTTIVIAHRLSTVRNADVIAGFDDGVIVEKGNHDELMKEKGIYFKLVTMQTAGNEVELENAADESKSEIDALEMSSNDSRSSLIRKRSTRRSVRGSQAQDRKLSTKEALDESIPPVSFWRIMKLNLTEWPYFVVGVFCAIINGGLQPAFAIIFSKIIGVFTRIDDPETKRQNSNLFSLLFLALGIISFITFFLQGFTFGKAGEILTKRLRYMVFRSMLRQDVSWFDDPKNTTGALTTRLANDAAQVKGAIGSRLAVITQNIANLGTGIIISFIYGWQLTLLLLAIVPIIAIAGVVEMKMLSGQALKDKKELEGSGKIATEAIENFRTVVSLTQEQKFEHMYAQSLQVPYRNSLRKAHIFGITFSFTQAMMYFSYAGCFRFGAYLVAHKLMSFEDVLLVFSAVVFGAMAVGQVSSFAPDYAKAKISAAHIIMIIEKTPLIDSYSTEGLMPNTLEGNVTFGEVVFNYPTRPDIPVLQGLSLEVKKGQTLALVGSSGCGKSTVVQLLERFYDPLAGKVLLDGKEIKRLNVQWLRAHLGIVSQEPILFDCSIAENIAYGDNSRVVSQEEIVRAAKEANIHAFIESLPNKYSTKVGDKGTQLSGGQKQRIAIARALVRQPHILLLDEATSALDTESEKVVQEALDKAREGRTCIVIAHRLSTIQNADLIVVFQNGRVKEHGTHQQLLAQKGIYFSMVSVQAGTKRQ
T1 sequence (P08183 whole entry): as above
Sequence of Multidrug resistance-associated protein 1 (P33527 whole entry): as the sequence (P33527 whole entry) above

In general, pIC50 refers to −log10 of the IC50, conventionally taken in molar units. By inhibition is commonly meant the relative decrease from the control value, in per cent. Take `COc1ccc(-c2nc(Nc3cccc(Br)c3)c3ccccc3n2)cc1OC`: the values for the pIC50 in data set [1], in data set [2] and in data set [3] were 4.93, 6.54 and 6.40, respectively. In addition, the inhibition at 90 min, 10 µM at MDR1 and on MRP1 was greater than 50% each time.

Regarding `FC(F)(F)c1cccc(Nc2ncnc3ccccc23)c1`, the pIC50 is 6.03 in data set [2] and 5.81 in [3].

Take `COc1ccc(Nc2ncnc3cc(OC)c(OC)cc23)cc1OC`: the pIC50 was 5.13 in data set [2] and 5.42 in [3].

In the case of `COc1ccc(Nc2nc(Nc3ccc(OC)c(OC)c3)c3cc(OC)c(OC)cc3n2)cc1OC`, the negative-log IC50 (pIC50) in data set [2] was 5.76; in data set [3], 5.82.

Take `COc1ccc(-c2nc(Nc3ccccc3[N+](=O)[O-])c3ccccc3n2)cc1OC`: the inhibition at 90 min, 10 µM on MDR1 and at MRP1 was greater than 50% throughout. For the same molecule, the pIC50 in data set [2] was 6.19; in [3] it was 5.81.

For `COc1cc2nc(Nc3cccc(Br)c3)nc(Nc3cccc(Br)c3)c2cc1OC`, the negative logarithm of the IC50 (pIC50) in data set [2] is 6.17; in data set [3] it was 6.07.

As for `COc1cc2nc(Nc3cccc(C(F)(F)F)c3)nc(Nc3cccc(C(F)(F)F)c3)c2cc1OC`, the pIC50 in data set [2] is 6.10; in data set [3], 6.21.

As a reminder, the GI50 is the concentration at which growth is held to half of that of the control. For the molecule `COc1cc2ncnc(Nc3cccc([N+](=O)[O-])c3)c2cc1OC`, the selectivity ratio in the data set on BCRP amounted to 1.85. The negative-log IC50 (pIC50) is 6.09 in data set [2] and 6.04 in data set [3]. Moreover, in [4], the Activity was 60%. In addition, the outcome in the data set on MDCK-II was inactive. This molecule also returned a GI50 at 72 h in data set [5] of 1.5 µM.

`COc1ccc(-c2nc(Nc3cccc(C(F)(F)F)c3)c3ccccc3n2)cc1OC`: the inhibition at 90 min, 10 µM on MDR1 and on MRP1 was greater than 50% in each case. Also, the pIC50 is 6.52 in data set [2] and 6.62 in data set [3].

For `COc1cc2nc(Nc3cccc([N+](=O)[O-])c3)nc(Nc3cccc([N+](=O)[O-])c3)c2cc1OC`, the negative logarithm of the IC50 (pIC50) in [2] was 6.48; in data set [3] it was 6.49.

`COc1ccc(-c2nc(Nc3cccc(O)c3)c3ccccc3n2)cc1OC`: the pIC50 in [1] is 4.74; in data set [2] it was 6.85; in [3], 6.96. Further, the selectivity ratio with BCRP (mdck2) was 33. For the same molecule, the inhibition at 90 min, 10 µM on MDR1 and on MRP1 was greater than 50% throughout. The molecule further had a GI50 at 72 h in data set [5] of 4.61 µM.

With `COc1cc2ncnc(Nc3cccc(C#N)c3)c2cc1OC`, the pIC50 in [2] is 5.97; in data set [3] it was 6.03.

For `COc1ccc(Nc2nc(-c3ccc(OC)c(OC)c3)nc3ccccc23)cc1OC`, the negative logarithm of the IC50 (pIC50) was 5.46 in data set [1], 6.38 in [2] and 6.21 in [3]. The inhibition at 90 min, 10 µM at MDR1 and on MRP1 was greater than 50% in each case.

Regarding `COc1cc2ncnc(Nc3ccccc3[N+](=O)[O-])c2cc1OC`, the values for the pIC50 in data set [2] and in data set [3] were 5.42 and 5.40, respectively.

Consider `O=[N+]([O-])c1cccc(Nc2ncnc3ccccc23)c1`, for which the selectivity ratio in the data set on BCRP stood at 16. The results for the negative-log IC50 (pIC50) in [2] and in data set [3] were 5.95 and 6.05, respectively. In addition, in data set [4], the outcome was inactive. Besides, in the data set with MDCK-II, the outcome was Active. Further, the GI50 at 72 h in [5] came to 18.3 µM.

`COc1ccc(-c2nc(Nc3ccccc3)c3ccccc3n2)cc1OC`: the inhibition at 90 min, 10 µM at MDR1 and at MRP1 was greater than 50% in each case. Further, the negative logarithm of the IC50 (pIC50) was 5.70 in [2] and 5.39 in data set [3].

Turning to `Brc1cccc(Nc2ncnc3ccccc23)c1`, the pIC50 in data set [2] was 5.97; in [3] it was 5.83.

For `COc1ccc(-c2nc(Nc3ccccc3O)c3ccccc3n2)cc1OC`, the inhibition at 90 min, 10 µM at MDR1 and at MRP1 was greater than 50% each time. For the same molecule, the negative-log IC50 (pIC50) in [2] was 6.59; in data set [3], 6.54.

Consider `COc1cc2ncnc(Nc3cccc(C(F)(F)F)c3)c2cc1OC`, for which the values for the negative-log IC50 (pIC50) in data set [2] and in data set [3] were 5.62 and 5.70, respectively.

Take `N#Cc1cccc(Nc2ncnc3ccccc23)c1`: the negative-log IC50 (pIC50) is 5.93 in data set [2] and 5.69 in data set [3].

For `COc1ccc(-c2nc(Nc3cccc([N+](=O)[O-])c3)c3ccccc3n2)cc1OC`, the pIC50 in data set [1] was 5.02. The inhibition at 90 min, 10 µM on MDR1 and at MRP1 was greater than 50% throughout. The molecule also displayed an Activity in [4] of 75%. Also, the result in the data set on MDCK-II was Active. The same molecule returned a concentration for 50% growth inhibition (GI50) at 72 h in data set [5] of 20.8 µM.

As to `Brc1cccc(Nc2nc(-c3ccccc3)nc3ccccc23)c1`, the pIC50 in data set [1] was 4.91.

Consider `O=[N+]([O-])c1cccc(Nc2nc(-c3ccccc3)nc3ccccc23)c1`, for which the “inhibition (INH)” value in [6] and in data set [7] was “Not Active” throughout. The result in data set [4] was inactive. Besides, the result in the data set with MDCK-II was Active. In data set [5], this molecule had a 50% growth inhibitory concentration (GI50) at 72 h of 67.8 µM.

As to `COc1cc2ncnc(Nc3ccc([N+](=O)[O-])cc3)c2cc1OC`, the negative-log IC50 (pIC50) is 5.53 in data set [2] and 5.61 in [3].

As for `Oc1cccc(Nc2nc(-c3ccccc3)nc3ccccc23)c1`, in the data set on BCRP (mdck2), the selectivity ratio was found to be 340. Further, the “inhibition (INH)” value in [6] and in [7] was “Not Active” each time. In addition, the pIC50 in data set [2] is 6.82. In data set [5], this molecule showed a GI50 at 72 h of 51.1 µM. Also, in data set [8], the outcome was Active.

Take `COc1cc2ncnc(Nc3cccc(Br)c3)c2cc1OC`: the negative-log IC50 (pIC50) in data set [2] was 5.76; in data set [3] it was 5.63.

Take `COc1cc2nc(Nc3cccc(C#N)c3)nc(Nc3cccc(C#N)c3)c2cc1OC`: the negative logarithm of the IC50 (pIC50) in data set [2] is 6.32; in [3], 6.33.

Regarding `COc1ccc(-c2nc(Nc3cccc(C#N)c3)c3ccccc3n2)cc1OC`, the inhibition at 90 min, 10 µM at MDR1 and on MRP1 was greater than 50% each time.

With `COc1ccc(-c2nc(Nc3ccc(O)cc3)c3ccccc3n2)cc1OC`, the inhibition at 90 min, 10 µM on MDR1 and at MRP1 was greater than 50% in each case. Further, the negative logarithm of the IC50 (pIC50) is 6.33 in [2] and 6.17 in data set [3].

`COc1ccc(Nc2ncnc3ccccc23)cc1OC`: the negative logarithm of the IC50 (pIC50) in [2] was 5.32; in data set [3] it was 5.47.

For `COc1cc2ncnc(Nc3ccc(F)c(Cl)c3)c2cc1OCCCN1CCOCC1` [GEFITINIB], the outcome (in [4]; in the data set with MDCK-II) was Active. In data set [5], this molecule had a GI50 at 72 h of 1.45 µM.
